Results as given in ChEMBL document CHEMBL1121726, “Pyrazolopyrimidine nucleosides. 12. Synthesis and biological activity of certain pyrazolo[3,4-d]pyrimidine nucleosides related to adenosine” (1981).
Activity calls are given as the source filed them. No cut-off for these calls is given here.

What was measured:
[1] = test system: P388; experiment: Toxicity against P388 leukemic cells 1-9 days after administration of 25 mg/kg of the compound; No; type: functional, organism-based; parameters: dose 25 mg/kg; details: Mus musculus
In short: (§1)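 Mice bearing L1210 or P388 leukemia were injected at the stated dose per injection on the listed days after tumor-cell inoculation. Host toxicity scores whether higher doses on the same schedule caused drug-induced shortening of life span: y = yes, n = no, nt = no higher dose tested.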

[2] = test system: L1210; experiment: In vitro inhibition of growth of L1210 mouse leukemic cells; type: functional; details: read-out: ID50 (the source's name)
In short: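 L1210 cells grown in static suspension culture in Fischer's medium for leukemic cells of mice, exposed to a range of test-compound concentrations. Growth rate measured over 3 days.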

[3] = test system: L1210; experiment: Toxicity against L1210 leukemic cells 1 day after administration of 133 mg/kg of the compound; No; type: functional, organism-based; parameters: dose 133 mg/kg; details: Mus musculus; in short: as §1
[4] = test system: P388; experiment: Increase in life span of tumor P388 leukemic mice 1-9 days after 25 mg/kg administered; type: functional, Mus musculus
[5] = test system: P388 (Mus musculus); experiment: Increase in life span of tumor P388 leukemic mice 1-9 days after 9.3 mg/kg administered
[6] = test system: L1210; experiment: Number of mice surviving 1 day after 133 mg/kg administered; 1/6; type: functional, Mus musculus
[7] = test system: L1210; experiment: Increase in life span of tumor L1210 leukemic mice 1 day after 133 mg/kg administered; type: functional, Mus musculus
In short: (§2)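 Mice bearing L1210 or P388 leukemia were injected with drug at the listed dose per injection on the listed days after tumor-cell inoculation. ILS was the percentage increase in life span of treated mice over untreated tumor-bearing controls.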

[8] = test system: L1210; experiment: Toxicity against L1210 leukemic cells 1-5 days after administration of 200 mg/kg of the compound; No higher dose tested; type: functional, organism-based; parameters: dose 200 mg/kg; details: Mus musculus; in short: as §1
[9] = test system: L1210; experiment: Increase in life span of tumor L1210 leukemic mice 1-5 days after 200 mg/kg administered; type: functional, Mus musculus; in short: as §2
[10] = test system: P388; experiment: Toxicity against P388 leukemic cells 1-9 days after administration of 3 mg/kg of the compound; Yes; type: functional, organism-based; parameters: dose 3 mg/kg; details: Mus musculus; in short: as §1
[11] = test system: L1210; experiment: Toxicity against L1210 leukemic cells 1-9 days after administration of 3.12 mg/kg of the compound; Yes; type: functional, organism-based; parameters: dose 3.12 mg/kg; details: Mus musculus; in short: as §1
[12] = test system: P388; experiment: Increase in life span of tumor P388 leukemic mice 1-9 days after 3 mg/kg administered; type: functional, Mus musculus; in short: as §2
[13] = test system: L1210; experiment: Increase in life span of tumor L1210 leukemic mice 1-9 days after 3.12 mg/kg administered; type: functional, Mus musculus; in short: as §2
[14] = test system: L1210; experiment: Increase in life span of tumor L1210 leukemic mice 1-5 days after 400 mg/kg administered; type: functional, Mus musculus; in short: as §2
[15] = test system: L1210; experiment: […] against L1210 leukemic cells 1-5 days after administration of 400 mg/kg of the compound; No higher dose tested; type: functional, organism-based; parameters: dose 400 mg/kg; details: Mus musculus
[16] = test system: L1210; experiment: Increase in life span of tumor L1210 leukemic mice 1-5 days after 25 mg/kg administered; type: functional, Mus musculus; in short: as §2
[17] = test system: L1210; experiment: Toxicity against L1210 leukemic cells 1-5 days after administration of 25 mg/kg of the compound; Yes; type: functional, organism-based; parameters: dose 25 mg/kg; details: Mus musculus; in short: as §1
[18] = test system: L1210; experiment: […] against L1210 leukemic cells 1-5 days after administration of 100 mg/kg of the compound; Yes; type: functional, organism-based; parameters: dose 100 mg/kg; details: Mus musculus
[19] = test system: L1210; experiment: Increase in life span of tumor L1210 leukemic mice 1-5 days after 100 mg/kg administered; type: functional; details: Mus musculus; in short: as §2
[20] = test system: L1210; experiment: Toxicity against L1210 leukemic cells 1-9 days after administration of 200 mg/kg of the compound; Yes; type: functional, organism-based; parameters: dose 200 mg/kg; details: Mus musculus; in short: as §1
[21] = test system: L1210; experiment: Increase in life span of tumor L1210 leukemic mice 1-9 days after 200 mg/kg administered; type: functional, Mus musculus; in short: as §2
[22] = test system: L1210; experiment: Toxicity against L1210 leukemic cells 1-5 days after administration of 200 mg/kg of the compound; Yes; type: functional, organism-based; parameters: dose 200 mg/kg; details: Mus musculus; in short: as §1
[23] = test system: L1210; experiment: Increase in life span of tumor L1210 leukemic mice 1-5 day after 200 mg/kg administered; type: functional, Mus musculus; in short: as §2
[24] = test system: L1210; experiment: Toxicity against L1210 leukemic cells 1-5 days after administration of 400 mg/kg of the compound; nt= No higher dose tested; type: functional, organism-based; parameters: dose 400 mg/kg; details: Mus musculus; in short: as §1
[25] = test system: L1210; experiment: […] against L1210 leukemic cells 1-9 days after administration of 400 mg/kg of the compound; No higher dose tested; type: functional, organism-based; parameters: dose 400 mg/kg; details: Mus musculus
[26] = test system: L1210; experiment: Increase in life span of tumor L1210 leukemic mice 1-9 days after 400 mg/kg administered; type: functional, Mus musculus; in short: as §2

Nc1ncnc2c1ncn2[C@@H]1O[C@H](CO)[C@@H](O)[C@H]1O [ADENOSINE]
Toxicity [1]: Not toxic
IC50 [2]: 0.4 µM
Toxicity [3]: Not toxic
ILS [4]: 54
ILS [5]: 24
Cures [6]: 1
ILS [7]: 48

CN(C)c1ncnc2c1cnn2C1O[C@H](CO)[C@@H](O)[C@H]1O (some centres not stated)
Toxicity [8]: No higher dose tested
ILS [9]: 0

NC(=S)c1nn(C2O[C@H](CO)[C@@H](O)[C@H]2O)c2ncnc(N)c12 (some centres not stated)
Toxicity [10]: Active
Toxicity [11]: Active
ILS [12]: 34
ILS [13]: 46

OC[C@H]1OC(n2ncc3c(Nc4ccccc4)ncnc32)[C@H](O)[C@@H]1O (some centres not stated)
ILS [14]: -4
Toxicity [15]: No higher dose tested

OC[C@H]1OC(n2ncc3c(NCc4ccccc4)ncnc32)[C@H](O)[C@@H]1O (some centres not stated)
ILS [16]: 3
Toxicity [17]: Active

C=CCSc1ncnc2c1cnn2C1O[C@H](CO)[C@@H](O)[C@H]1O (some centres not stated)
Toxicity [18]: Active
ILS at 100 mg/kg [19]: 2%

NNc1ncnc2c1cnn2C1O[C@H](CO)[C@@H](O)[C@H]1O (some centres not stated)
Toxicity [20]: Active
IC50 [2]: 60 µM
ILS [21]: 12

CSc1ncnc2c1cnn2C1O[C@H](CO)[C@@H](O)[C@H]1O (some centres not stated)
Toxicity [22]: Active
IC50 [2]: 9 µM
ILS [23]: 19

COC(=N)c1nn(C2O[C@H](CO)[C@@H](O)[C@H]2O)c2ncnc(N)c12 (some centres not stated)
ILS [14]: 64
Toxicity [24]: No higher dose tested

OC[C@H]1OC(n2ncc3c(S)ncnc32)[C@H](O)[C@@H]1O (some centres not stated)
ILS [14]: -6
Toxicity [24]: No higher dose tested

OC[C@H]1OC(n2ncc3c(N/N=C/c4ccc(N(CCCl)CCCl)cc4)ncnc32)[C@H](O)[C@@H]1O (some centres not stated)
Toxicity [25]: No higher dose tested
ILS [26]: -7
IC50 [2]: ~10 µM
